Reference: ChEMBL document CHEMBL3102806, “1,2,4-Triazole/oxime hybrids as new strategy for nitric oxide donors: Synthesis, anti-inflammatory, ulceroginicity and antiproliferative activities” (Eur J Med Chem, 2014)

Experiments:
Assay type in all cases: functional
BT-549 = test: Growth inhibition of human BT549 cells after 48 hrs by sulforhodamine B assay; conditions: BT-549, 48 h
Method in brief: (§1)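 NCI full ~60 cell line panel. Five 10-fold concentrations from 10^-4 to 10^-8 M, 48 h continuous exposure, SRB protein read-out. Time-zero, control and treated absorbances give percentage growth. GI50 is the concentration where [(Ti−Tz)/(C−Tz)]×100 = 50; TGI is where Ti = Tz; LC50 is where [(Ti−Tz)/Tz]×100 = −50.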

OVCAR-8 = test: Growth inhibition of human OVCAR8 cells after 48 hrs by sulforhodamine B assay; conditions: OVCAR-8, 48 h
Method in brief: (§2)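 NCI 60-cell-line panel (nine tumour subpanels), five-dose format: 10-fold dilutions from 10^-4 to 10^-8 M, 48 h continuous exposure, SRB protein stain. Percent growth at each level is derived from time-zero, untreated control and treated absorbances. GI50 is the concentration where [(Ti−Tz)/(C−Tz)]×100 = 50. Values outside the tested range are reported as above or below the limit.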

DU-145 = test: Growth inhibition of human DU145 cells after 48 hrs by sulforhodamine B assay; conditions: DU-145, 48 h; method in brief: as §1
M14 = test: Growth inhibition of human M14 cells after 48 hrs by sulforhodamine B assay; conditions: M14, 48 h; method in brief: as §2
786-0 = test: Growth inhibition of human 786-0 cells after 48 hrs by sulforhodamine B assay; conditions: 786-0, 48 h; method in brief: as §1
SF-268 = test: Growth inhibition of human SF268 cells after 48 hrs by sulforhodamine B assay; conditions: SF-268, 48 h; method in brief: as §2
LOX IMVI = test: Growth inhibition of human LOXIMVI cells after 48 hrs by sulforhodamine B assay; method in brief: as §2
MDA-MB-468 = test: Growth inhibition of human MDA-MB-468 cells after 48 hrs by sulforhodamine B assay; conditions: MDA-MB-468, 48 h; method in brief: as §2
NCI-H226 = test: Growth inhibition of human NCI-H226 cells after 48 hrs by sulforhodamine B assay; conditions: NCI-H226, 48 h; method in brief: as §2
K562 = test: Growth inhibition of human K562 cells after 48 hrs by sulforhodamine B assay; conditions: K562, 48 h; method in brief: as §1
SNB-19 = test: Growth inhibition of human SNB19 cells after 48 hrs by sulforhodamine B assay; conditions: SNB-19, 48 h
Method in brief: (§3)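 NCI 60-cell-line panel, five-dose run at 10-fold dilutions from 10^-4 to 10^-8 M, 48 h continuous exposure. Viability by SRB protein stain. Percent growth is taken from time-zero, untreated-control and treated absorbances. GI50 is the concentration giving a 50% lower net protein increase than in control cells. TGI is taken at Ti = Tz, LC50 at a 50% loss of initial protein.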

KM12 = test: Growth inhibition of human KM12 cells after 48 hrs by sulforhodamine B assay; conditions: KM12, 48 h; method in brief: as §2
TK-10 = test: Growth inhibition of human TK10 cells after 48 hrs by sulforhodamine B assay; conditions: TK-10, 48 h; method in brief: as §3
NCI-H322M = test: Growth inhibition of human NCI-H322M cells after 48 hrs by sulforhodamine B assay; method in brief: as §2
HT-29 = test: Growth inhibition of human HT-29 cells after 48 hrs by sulforhodamine B assay; conditions: HT-29, 48 h; method in brief: as §1
SK-OV-3 = test: Growth inhibition of human SKOV3 cells after 48 hrs by sulforhodamine B assay; conditions: SK-OV-3, 48 h; method in brief: as §3
A549 = test: Growth inhibition of human A549/ATCC cells after 48 hrs by sulforhodamine B assay; conditions: A549, 48 h; method in brief: as §1
NCI-H460 = test: Growth inhibition of human NCI-H460 cells after 48 hrs by sulforhodamine B assay; conditions: NCI-H460, 48 h; method in brief: as §2
ACHN = test: Growth inhibition of human ACHN cells after 48 hrs by sulforhodamine B assay; method in brief: as §1
SN12C = test: Growth inhibition of human SN12C cells after 48 hrs by sulforhodamine B assay; method in brief: as §3
[1] = Growth inhibition of human SF539 cells after 48 hrs by sulforhodamine B assay; conditions: SF-539, 48 h; method in brief: as §2
MOLT-4 = test: Growth inhibition of human MOLT4 cells after 48 hrs by sulforhodamine B assay; conditions: MOLT-4, 48 h; method in brief: as §2
NCI-H23 = test: Growth inhibition of human NCI-H23 cells after 48 hrs by sulforhodamine B assay; conditions: NCI-H23, 48 h; method in brief: as §2
[2] = Growth inhibition of human NCI-ADR-RES cells after 48 hrs by sulforhodamine B assay; method in brief: as §2
RPMI-8226 = test: Growth inhibition of human RPMI8226 cells after 48 hrs by sulforhodamine B assay; conditions: RPMI-8226, 48 h; method in brief: as §2
OVCAR-3 = test: Growth inhibition of human OVCAR3 cells after 48 hrs by sulforhodamine B assay; conditions: OVCAR-3, 48 h; method in brief: as §2
Malme-3M = test: Growth inhibition of human MALME-3M cells after 48 hrs by sulforhodamine B assay; method in brief: as §2
HOP-62 = test: Growth inhibition of human HOP62 cells after 48 hrs by sulforhodamine B assay; conditions: HOP-62, 48 h; method in brief: as §1
[3] = read-out: LC50 (the source's name)

For COc1ccc(-c2nnc(SCC(=O)Nc3ccc(/C(C)=N/O)cc3)n2-c2ccccc2)cc1OC, the GI50 (BT-549) was 13.7 µM, the TGI (BT-549) was > 100 µM and the CC50 (BT-549; [3]) was > 100 µM. The GI50 (OVCAR-8) was 7.36 µM, the TGI (OVCAR-8) was > 100 µM and the CC50 (OVCAR-8; [3]) was > 100 µM. For the same compound, the GI50 (DU-145) was 24.9 µM, the TGI (DU-145) was > 100 µM and the CC50 (DU-145; [3]) was > 100 µM. For the same compound, the GI50 (M14) was 97.4 µM, the TGI (M14) was > 100 µM and the CC50 (M14; [3]) was > 100 µM. For the same compound, the GI50 (786-0) was 14.9 µM, the TGI (786-0) was > 100 µM and the CC50 (786-0; [3]) was > 100 µM. For the same compound, the GI50 (SF-268) was 3.07 µM, the TGI (SF-268) was 20.3 µM and the CC50 (SF-268; [3]) was > 100 µM. For the same compound, the GI50 (LOX IMVI) was > 100 µM, the TGI (LOX IMVI) was > 100 µM and the CC50 (LOX IMVI; [3]) was > 100 µM. The GI50 (MDA-MB-468) was 16.4 µM, the TGI (MDA-MB-468) was > 100 µM and the CC50 (MDA-MB-468; [3]) was > 100 µM. The GI50 (NCI-H226) was 7.28 µM, the TGI (NCI-H226) was > 100 µM and the CC50 (NCI-H226; [3]) was > 100 µM. For the same compound, the GI50 (K562) was > 100 µM, the TGI (K562) was > 100 µM and the CC50 (K562; [3]) was > 100 µM. For the same compound, the GI50 (SNB-19) was 6.43 µM, the TGI (SNB-19) was > 100 µM and the CC50 (SNB-19; [3]) was > 100 µM. For the same compound, the GI50 (KM12) was > 100 µM, the TGI (KM12) was > 100 µM and the CC50 (KM12; [3]) was > 100 µM. For the same compound, the GI50 (TK-10) was 11.3 µM, the TGI (TK-10) was 52.7 µM and the CC50 (TK-10; [3]) was > 100 µM. For the same compound, the GI50 (NCI-H322M) was 4.41 µM, the TGI (NCI-H322M) was > 100 µM and the CC50 (NCI-H322M; [3]) was > 100 µM. For the same compound, the GI50 (HT-29) was > 100 µM, the TGI (HT-29) was > 100 µM and the CC50 (HT-29; [3]) was > 100 µM. The GI50 (SK-OV-3) was 2.73 µM, the TGI (SK-OV-3) was 13.7 µM and the CC50 (SK-OV-3; [3]) was > 100 µM. For the same compound, the GI50 (A549) was 9.73 µM, the TGI (A549) was > 100 µM and the CC50 (A549; [3]) was > 100 µM. For the same compound, the GI50 (NCI-H460) was > 100 µM, the TGI (NCI-H460) was > 100 µM and the CC50 (NCI-H460; [3]) was > 100 µM. The GI50 (ACHN) was 8.08 µM, the TGI (ACHN) was > 100 µM and the CC50 (ACHN; [3]) was > 100 µM. For the same compound, the GI50 (SN12C) was 26.2 µM, the TGI (SN12C) was > 100 µM and the CC50 (SN12C; [3]) was > 100 µM. For the same compound, the GI50 [1] was 4.77 µM, the TGI [1] was 38.8 µM and the CC50 [1, 3] was > 100 µM. The GI50 (MOLT-4) was > 100 µM, the TGI (MOLT-4) was > 100 µM and the CC50 (MOLT-4; [3]) was > 100 µM. The GI50 (NCI-H23) was 12.9 µM, the TGI (NCI-H23) was > 100 µM and the CC50 (NCI-H23; [3]) was > 100 µM. The GI50 [2] was > 100 µM, the TGI [2] was > 100 µM and the CC50 [2, 3] was > 100 µM. For the same compound, the GI50 (RPMI-8226) was > 100 µM, the TGI (RPMI-8226) was > 100 µM and the CC50 (RPMI-8226; [3]) was > 100 µM. For the same compound, the GI50 (OVCAR-3) was 7.87 µM, the TGI (OVCAR-3) was > 100 µM and the CC50 (OVCAR-3; [3]) was > 100 µM. For the same compound, the GI50 (Malme-3M) was 17.2 µM, the TGI (Malme-3M) was > 100 µM and the CC50 (Malme-3M; [3]) was > 100 µM. The GI50 (HOP-62) was 2.06 µM, the TGI (HOP-62) was 6.8 µM and the CC50 (HOP-62; [3]) was > 100 µM.
